Here are results for one compound from ChEMBL document CHEMBL4732196, “Structural optimization towards promising β-methyl-4-acrylamido quinoline derivatives as PI3K/mTOR dual inhibitors for anti-cancer therapy: The in vitro and in vivo biological evaluation” (Eur J Med Chem, 2021).

The target of data set [1] is Phosphatidylinositol 4,5-bisphosphate 3-kinase catalytic subunit alpha isoform (Homo sapiens, UniProt P42336). As to the kind of experiment: Inhibition of recombinant human PI3Kalpha using PIP2 as substrate incubated for 1 hr by kinase-glo luminescent assay. (Kinase-Glo reads ATP consumption through a luciferase reaction.)
Sequence of Phosphatidylinositol 4,5-bisphosphate 3-kinase catalytic subunit alpha isoform (P42336 whole entry, canonical isoform): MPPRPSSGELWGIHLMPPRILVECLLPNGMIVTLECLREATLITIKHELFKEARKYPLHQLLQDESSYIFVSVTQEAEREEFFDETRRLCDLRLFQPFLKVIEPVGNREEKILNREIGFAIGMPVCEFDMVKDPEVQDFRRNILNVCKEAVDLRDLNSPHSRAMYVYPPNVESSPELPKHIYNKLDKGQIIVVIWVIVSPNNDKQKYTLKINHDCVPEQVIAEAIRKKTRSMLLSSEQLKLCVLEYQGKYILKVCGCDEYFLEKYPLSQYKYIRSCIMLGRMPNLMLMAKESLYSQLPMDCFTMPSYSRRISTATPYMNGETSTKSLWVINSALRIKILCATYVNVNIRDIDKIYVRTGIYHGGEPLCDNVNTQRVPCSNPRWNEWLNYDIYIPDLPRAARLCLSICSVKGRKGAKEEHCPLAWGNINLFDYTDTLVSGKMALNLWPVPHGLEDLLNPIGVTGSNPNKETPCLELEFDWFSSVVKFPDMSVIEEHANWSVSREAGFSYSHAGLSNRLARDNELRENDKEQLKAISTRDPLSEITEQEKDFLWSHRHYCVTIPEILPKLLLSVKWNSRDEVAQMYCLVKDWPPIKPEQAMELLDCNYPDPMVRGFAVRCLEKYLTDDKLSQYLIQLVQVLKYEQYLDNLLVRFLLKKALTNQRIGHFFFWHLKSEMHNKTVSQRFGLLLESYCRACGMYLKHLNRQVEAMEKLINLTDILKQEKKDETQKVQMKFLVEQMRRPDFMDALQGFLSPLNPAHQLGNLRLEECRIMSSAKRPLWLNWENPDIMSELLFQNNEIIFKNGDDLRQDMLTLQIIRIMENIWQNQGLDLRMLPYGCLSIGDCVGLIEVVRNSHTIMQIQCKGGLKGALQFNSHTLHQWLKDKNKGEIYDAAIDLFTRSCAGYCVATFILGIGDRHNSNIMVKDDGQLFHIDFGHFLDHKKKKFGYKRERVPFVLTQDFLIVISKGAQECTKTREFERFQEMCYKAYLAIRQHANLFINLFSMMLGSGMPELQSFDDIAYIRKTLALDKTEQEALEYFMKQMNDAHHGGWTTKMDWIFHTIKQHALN
In another data set the test system is PC-3. The data set can be described thus: Growth inhibition of human PC3 cells after 72 hrs by sulforhodamine B assay. Type of data set: functional. A general note: Sulforhodamine B stains cellular protein and so reports cell mass.
Data set [2] concerns the target Phosphatidylinositol 4,5-bisphosphate 3-kinase catalytic subunit delta isoform (Homo sapiens, UniProt O00329). As to the kind of experiment: Inhibition of PI3Kdelta (unknown origin) using PIP2 as substrate measured after 1 hr by ADP-glo assay. In general terms: In ADP-Glo the light output rises with the ADP produced.
For data set [3], the target named is Activin receptor type-2B (Homo sapiens) (UniProt Q13705). As to the kind of experiment: Inhibition of human partial length ACVR2B (H169 to D504 residues) expressed in bacterial system assessed as residual activity at 10 uM by kinome scan method relative to control. The procedure, abridged: (§1)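 KINOMEscan binding assay, test compound at 10 μM against a 52-kinase panel. % Ctrl = (compound signal − positive control signal)/(negative control signal − positive control signal) × 100, with DMSO as negative control (100%) and a positive control (0%).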
Sequence of Activin receptor type-2B (Homo sapiens) (Q13705 whole entry, the tested form may be a part): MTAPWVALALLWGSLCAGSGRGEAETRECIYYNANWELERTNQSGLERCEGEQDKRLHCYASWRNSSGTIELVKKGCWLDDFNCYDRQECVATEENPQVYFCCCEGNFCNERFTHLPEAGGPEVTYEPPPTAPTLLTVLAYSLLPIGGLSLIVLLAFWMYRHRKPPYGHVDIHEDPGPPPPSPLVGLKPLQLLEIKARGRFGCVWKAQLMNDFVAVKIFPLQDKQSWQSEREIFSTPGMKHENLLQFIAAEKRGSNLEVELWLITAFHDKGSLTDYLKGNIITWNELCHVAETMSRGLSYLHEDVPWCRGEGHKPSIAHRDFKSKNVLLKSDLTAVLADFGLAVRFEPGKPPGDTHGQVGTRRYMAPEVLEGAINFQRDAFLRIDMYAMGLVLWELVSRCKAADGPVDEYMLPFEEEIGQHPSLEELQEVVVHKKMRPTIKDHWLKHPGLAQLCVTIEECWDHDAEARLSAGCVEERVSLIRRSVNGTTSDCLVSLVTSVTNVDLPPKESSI

Data set [4] has as its target Ankyrin repeat and protein kinase domain-containing protein 1 (Homo sapiens) (UniProt Q8NFD2). The data set can be described thus: Inhibition of human partial length ANKK1 (M1 to A305 residues) expressed in bacterial system assessed as residual activity at 10 uM by kinome scan method relative to control. The procedure, abridged: as §1
For data set [5], the target named is Cyclin-dependent kinase 11B (Homo sapiens) (UniProt P21127). The data set can be described thus: Inhibition of human partial length CDC2L1 (P353 to G692 residues) expressed in bacterial system assessed as residual activity at 10 uM by kinome scan method relative to control. The procedure, abridged: as §1
Sequence of Cyclin-dependent kinase 11B (Homo sapiens) (P21127 whole entry, the tested form may be a part, canonical isoform): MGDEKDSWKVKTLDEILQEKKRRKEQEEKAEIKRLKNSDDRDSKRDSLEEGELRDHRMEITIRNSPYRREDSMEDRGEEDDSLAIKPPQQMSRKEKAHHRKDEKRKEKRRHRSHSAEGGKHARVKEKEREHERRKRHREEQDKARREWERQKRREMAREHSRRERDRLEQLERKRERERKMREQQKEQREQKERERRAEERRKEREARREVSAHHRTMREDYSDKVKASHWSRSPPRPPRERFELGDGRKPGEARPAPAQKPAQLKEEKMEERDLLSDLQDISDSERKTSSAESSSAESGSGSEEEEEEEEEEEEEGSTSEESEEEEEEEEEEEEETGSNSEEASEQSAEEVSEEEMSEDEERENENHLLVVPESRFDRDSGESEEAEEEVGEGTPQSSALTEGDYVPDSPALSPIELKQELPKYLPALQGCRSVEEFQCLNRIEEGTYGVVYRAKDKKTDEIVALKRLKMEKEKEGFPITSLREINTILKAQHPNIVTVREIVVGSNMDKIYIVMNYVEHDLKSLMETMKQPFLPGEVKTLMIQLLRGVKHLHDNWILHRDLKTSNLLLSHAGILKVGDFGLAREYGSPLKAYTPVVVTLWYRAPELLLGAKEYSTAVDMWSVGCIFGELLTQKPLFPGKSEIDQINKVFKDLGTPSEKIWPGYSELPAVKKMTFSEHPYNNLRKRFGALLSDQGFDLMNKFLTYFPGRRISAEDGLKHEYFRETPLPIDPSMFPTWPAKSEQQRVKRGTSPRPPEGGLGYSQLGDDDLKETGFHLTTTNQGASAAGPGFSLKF
Data set [6] deals with Casein kinase I isoform alpha-like (Homo sapiens) (UniProt Q8N752). The data set can be described thus: Inhibition of human partial length CSNK1A1L (M1 to N337 residues) expressed in bacterial expression system assessed as residual activity at 10 uM by kinome scan method relative to control. The procedure, abridged:
as §1

Data set [7] has as its target Receptor tyrosine-protein kinase erbB-3 (Homo sapiens) (UniProt P21860). The data set can be described thus: Inhibition of human partial length ERBB3 (G684 to A987 residues) expressed in mammalian expression system assessed as residual activity at 10 uM by kinome scan method relative to control. The procedure, abridged: as §1
Data set [8] has as its target Mitogen-activated protein kinase 6 (Homo sapiens) (UniProt Q16659). As to the kind of experiment: Inhibition of human partial length ERK3 (M1 to P413 residues) expressed in bacterial expression system assessed as residual activity at 10 uM by kinome scan method relative to control. A digest of the protocol:
as §1

In data set [9] the target is Mitogen-activated protein kinase 4 (Homo sapiens) (UniProt P31152). The data set can be described thus: Inhibition of human partial length ERK4 (M1 to L365 residues) expressed in mammalian expression system assessed as residual activity at 10 uM by kinome scan method relative to control. The procedure, abridged:
as §1

In data set [10] the target is Mitogen-activated protein kinase kinase kinase 15 (Homo sapiens) (UniProt Q6ZN16). The data set can be described thus: Inhibition of human partial length MAP3K15 (T625 to L932 residues) expressed in bacterial expression system assessed as residual activity at 10 uM by kinome scan method relative to control. A digest of the protocol: as §1
For data set [11], the target named is Microtubule-associated serine/threonine-protein kinase 1 (Homo sapiens) (UniProt Q9Y2H9). The data set can be described thus: Inhibition of human partial length MAST1 (S346 to V730 residues) expressed in bacterial expression system assessed as residual activity at 10 uM by kinome scan method relative to control. A digest of the protocol:
as §1

For data set [12], the target named is Dual specificity mitogen-activated protein kinase kinase 7 (Homo sapiens) (UniProt O14733). The data set can be described thus: Inhibition of human full length MKK7 (M1 to R419 residues) expressed in mammalian expression system assessed as residual activity at 10 uM by kinome scan method relative to control. The procedure, abridged:
as §1

Data set [13] addresses Cyclin-dependent kinase 17 (Homo sapiens) (UniProt Q00537). As to the kind of experiment: Inhibition of human full length PCTK2 (M1 to F523 residues) expressed in bacterial expression system assessed as residual activity at 10 uM by kinome scan method relative to control. The procedure, abridged: as §1
Data set [14] concerns the target Cyclin-dependent kinase 18 (Homo sapiens) (UniProt Q07002). The data set can be described thus: Inhibition of human full length PCTK3 (M3 to F474 residues) expressed in bacterial expression system assessed as residual activity at 10 uM by kinome scan method relative to control. The procedure, abridged: as §1
Data set [15] deals with Phosphatidylinositol 4,5-bisphosphate 3-kinase catalytic subunit gamma isoform (Homo sapiens, UniProt P48736). The data set can be described thus: Inhibition of human partial length PIK3CG (S144 to A1102 residues) expressed in mammalian expression system assessed as residual activity at 10 uM by kinome scan method relative to control. A digest of the protocol: (§2)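 KINOMEscan competitive binding screen at 10 μM test compound against a 52-kinase panel. Output is % Ctrl = (test signal − positive control signal)/(negative control signal − positive control signal) × 100. DMSO is the negative control (100%) and the positive control is set to 0%.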

Data set [16] has as its target Phosphatidylinositol 4-kinase beta (Homo sapiens) (UniProt Q9UBF8). As to the kind of experiment: Inhibition of human partial length PIK4CB (M1 to M828 residues) expressed in mammalian expression system assessed as residual activity at 10 uM by kinome scan method relative to control. The procedure, abridged:
as §2

The target in data set [17] is 1-phosphatidylinositol 3-phosphate 5-kinase (Homo sapiens) (UniProt Q9Y2I7). As to the kind of experiment: Inhibition of human partial length PIKFYVE (F1512 to C2098 residues) expressed in mammalian expression system assessed as residual activity at 10 uM by kinome scan method relative to control. The procedure, abridged:
as §2

For data set [18], the target named is Phosphatidylinositol 5-phosphate 4-kinase type-2 beta (Homo sapiens) (UniProt P78356). The data set can be described thus: Inhibition of human full length PIP5K2B (M1 to T416 residues) expressed in bacterial expression system assessed as residual activity at 10 uM by kinome scan method relative to control. A digest of the protocol:
as §1

Data set [19] has as its target Serine/threonine-protein kinase TNNI3K (Homo sapiens) (UniProt Q59H18). The data set can be described thus: Inhibition of human full length TNNI3K (M1 to S835 residues) expressed in bacterial expression system assessed as residual activity at 10 uM by kinome scan method relative to control. The procedure, abridged: as §1
The nature of data set [20]: AUC(0 to t) in Sprague-Dawley rat at 5 mg/kg, po. Conditions: in vivo. Type of data set: ADME, organism-based. On the set-up: dose 5 mg/kg. A digest of the protocol: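 Male Sprague-Dawley rats (n = 3) given a single oral gavage of 5 mg/kg as a homogeneous opaque suspension in 0.5% methylcellulose; plasma concentration-time curves used to derive mean PK parameters.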

Data set [21] is described as follows: MRT(0 to infinity) in Sprague-Dawley rat at 5 mg/kg, po. Conditions: in vivo. Type of data set: ADME, organism-based. A digest of the protocol: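 Male Sprague-Dawley rats (n = 3) received a single 5 mg/kg oral gavage dose formulated as a suspension in 0.5% methylcellulose. Plasma concentration-time curves were recorded and mean PK parameters derived.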

Data set [22] can be described thus: Toxicity in ICR nude mouse xenografted with U87MG cells assessed as reduction in body weight at 30 to 60 mg/kg, po every other day for 24 days. The format is organism-based. Conditions: in vivo, 576 h, dose 30-60 mg/kg, time 24 day. A digest of the protocol:
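Male ICR nude mice were implanted subcutaneously with 5 × 10^6 U87MG cells. When tumors reached about 200 mm³, mice were randomized and given 30 or 60 mg/kg by oral gavage every other day for 24 days. Body weight and tumor volume (length × width² × 0.5) were recorded every 4 days, with a vehicle-treated group as comparator.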

Sequence of Phosphatidylinositol 4,5-bisphosphate 3-kinase catalytic subunit delta isoform (O00329 whole entry, the tested form may be a part, canonical isoform): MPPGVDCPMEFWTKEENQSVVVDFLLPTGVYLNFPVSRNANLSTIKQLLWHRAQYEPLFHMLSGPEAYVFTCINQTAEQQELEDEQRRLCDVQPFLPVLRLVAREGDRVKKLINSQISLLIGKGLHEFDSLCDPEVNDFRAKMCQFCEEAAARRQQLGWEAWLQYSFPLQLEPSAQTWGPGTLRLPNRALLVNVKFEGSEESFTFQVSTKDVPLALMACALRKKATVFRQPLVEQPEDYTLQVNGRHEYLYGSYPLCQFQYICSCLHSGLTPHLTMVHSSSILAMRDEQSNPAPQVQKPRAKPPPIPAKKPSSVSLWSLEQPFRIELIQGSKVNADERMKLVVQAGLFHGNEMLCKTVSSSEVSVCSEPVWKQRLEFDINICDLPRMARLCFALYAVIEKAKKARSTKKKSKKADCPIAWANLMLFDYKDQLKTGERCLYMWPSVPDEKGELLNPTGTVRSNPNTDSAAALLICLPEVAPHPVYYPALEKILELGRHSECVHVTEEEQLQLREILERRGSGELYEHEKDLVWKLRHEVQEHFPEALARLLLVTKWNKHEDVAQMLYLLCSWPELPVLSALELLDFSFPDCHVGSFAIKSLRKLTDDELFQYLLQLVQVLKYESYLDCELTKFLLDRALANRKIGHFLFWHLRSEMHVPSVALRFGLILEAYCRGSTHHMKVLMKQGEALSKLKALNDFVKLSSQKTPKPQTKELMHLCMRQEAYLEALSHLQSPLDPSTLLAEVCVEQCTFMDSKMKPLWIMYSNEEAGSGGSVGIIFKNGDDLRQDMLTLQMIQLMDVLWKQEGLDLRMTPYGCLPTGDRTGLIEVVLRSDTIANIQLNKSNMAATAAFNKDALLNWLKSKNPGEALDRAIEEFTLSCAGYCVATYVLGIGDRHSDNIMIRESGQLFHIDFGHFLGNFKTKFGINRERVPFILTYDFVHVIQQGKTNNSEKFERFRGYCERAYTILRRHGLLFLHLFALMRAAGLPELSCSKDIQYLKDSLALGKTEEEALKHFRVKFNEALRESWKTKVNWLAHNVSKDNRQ
Sequence of Cyclin-dependent kinase 18 (Homo sapiens) (Q07002 whole entry, the tested form may be a part, canonical isoform): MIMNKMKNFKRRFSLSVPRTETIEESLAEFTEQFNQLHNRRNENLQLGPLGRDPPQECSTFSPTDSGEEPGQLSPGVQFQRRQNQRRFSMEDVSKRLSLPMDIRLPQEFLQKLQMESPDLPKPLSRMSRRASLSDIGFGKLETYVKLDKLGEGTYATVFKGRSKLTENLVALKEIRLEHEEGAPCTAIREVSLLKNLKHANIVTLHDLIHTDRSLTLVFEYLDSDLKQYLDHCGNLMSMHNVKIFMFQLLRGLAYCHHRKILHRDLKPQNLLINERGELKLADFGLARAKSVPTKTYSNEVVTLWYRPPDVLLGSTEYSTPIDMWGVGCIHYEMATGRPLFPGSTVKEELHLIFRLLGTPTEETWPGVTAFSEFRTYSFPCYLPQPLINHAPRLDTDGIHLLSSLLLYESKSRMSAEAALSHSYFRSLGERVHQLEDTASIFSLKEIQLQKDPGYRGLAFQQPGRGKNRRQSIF
Sequence of Phosphatidylinositol 5-phosphate 4-kinase type-2 beta (Homo sapiens) (P78356 whole entry, the tested form may be a part): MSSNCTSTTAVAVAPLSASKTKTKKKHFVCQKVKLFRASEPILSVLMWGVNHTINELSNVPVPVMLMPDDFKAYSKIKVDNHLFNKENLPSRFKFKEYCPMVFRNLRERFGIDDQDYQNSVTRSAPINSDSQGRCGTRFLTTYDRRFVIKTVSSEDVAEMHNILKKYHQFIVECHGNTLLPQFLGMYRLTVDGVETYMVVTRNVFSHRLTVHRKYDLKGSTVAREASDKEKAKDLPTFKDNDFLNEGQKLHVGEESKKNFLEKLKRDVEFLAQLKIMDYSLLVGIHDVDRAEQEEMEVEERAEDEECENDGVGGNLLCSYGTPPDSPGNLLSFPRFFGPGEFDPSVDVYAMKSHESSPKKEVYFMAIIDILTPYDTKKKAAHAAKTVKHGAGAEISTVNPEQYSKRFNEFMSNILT
Sequence of Mitogen-activated protein kinase 6 (Homo sapiens) (Q16659 whole entry, the tested form may be a part): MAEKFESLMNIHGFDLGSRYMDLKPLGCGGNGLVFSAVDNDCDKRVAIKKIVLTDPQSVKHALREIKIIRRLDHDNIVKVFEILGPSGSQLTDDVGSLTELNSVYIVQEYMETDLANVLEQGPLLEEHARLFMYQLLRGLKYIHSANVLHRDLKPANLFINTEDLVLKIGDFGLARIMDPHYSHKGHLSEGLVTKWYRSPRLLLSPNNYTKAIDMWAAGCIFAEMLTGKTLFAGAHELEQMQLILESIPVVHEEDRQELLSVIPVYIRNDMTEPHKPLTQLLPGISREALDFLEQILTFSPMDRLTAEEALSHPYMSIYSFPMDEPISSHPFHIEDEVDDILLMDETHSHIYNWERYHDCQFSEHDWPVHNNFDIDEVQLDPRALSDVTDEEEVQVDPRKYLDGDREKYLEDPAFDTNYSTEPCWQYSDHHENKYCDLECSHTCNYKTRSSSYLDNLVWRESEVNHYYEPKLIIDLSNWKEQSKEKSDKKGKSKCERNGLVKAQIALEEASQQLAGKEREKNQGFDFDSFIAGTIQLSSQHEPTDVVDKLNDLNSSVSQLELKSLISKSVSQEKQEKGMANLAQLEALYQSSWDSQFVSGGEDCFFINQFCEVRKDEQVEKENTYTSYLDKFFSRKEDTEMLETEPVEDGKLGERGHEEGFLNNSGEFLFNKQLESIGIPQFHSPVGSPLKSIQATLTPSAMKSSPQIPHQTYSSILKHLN

As for `COc1ncc(-c2ccc3nccc(/C(C)=C/C(=O)N4CCN(C)CC4)c3c2)cc1NS(=O)(=O)c1ccc(F)cc1F`, the IC50 amounted to 0.8 nM in data set [1] and 1.3 nM in [2]. For the same compound, in the data set with PC-3, the GI50 was 360 nM. Also, the Activity in data set [3] was 100%; in data set [4], 100%; in data set [5], 93%; in data set [6] it was 84%; in [7], 89%; in data set [8] it was 78%. In addition, the Activity came out at 100% in data set [9]; 45% in [10]; 58% in [11]; 73% in data set [12]; 100% in data set [13]; 78% in data set [14]. Besides, the Activity is 0% in data set [15]; 0.55% in data set [16]; 1.9% in data set [17]; 9.4% in [18]; 87% in data set [19]; “Non-Toxic” in [22]. This compound also came in with an AUC(0-t) in data set [20] of 1340 ng·h/mL. The MRT inf in [21] is 2.57 h.

The IC50 is the midpoint of a concentration-inhibition curve. The term GI50 denotes the concentration that inhibits growth by half. A low value points to greater sensitivity of the cells. As usually defined, the AUC(0-t) is the area under the concentration-time curve up to a stated or last time point. A high value points to high exposure. One may read the MRT inf as a mean duration of stay, worked out from the concentration-time curve.
